Test: Absorption and fluorescence measurements
Format: physicochemical
Conditions: for Absorption maximum λmaxAb / Fluorescence quantum yield ΦF: CM : ACN (4 : 1, v/v); for Absorption maximum λmaxAb: RPMI 1640 cell medium pH 7.5, 25 °C, c = 0.6 μM; for Fluorescence quantum yield ΦF: cell medium pH 7.5, 25 °C, average of three measurements; for Extinction coefficient ε: PB : ACN (4 : 1, v/v), 10 mM phosphate buffer pH 7.5, 25 °C
In short: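 UV-Vis absorption and corrected fluorescence spectra at 25 °C in 1 cm quartz cells, ~0.5–0.6 μM dye in 10 mM phosphate buffer pH 7.5 or RPMI 1640 medium pH 7.5 (serum containing acetylcholinesterase). Excitation 532 and 710 nm. ΦF relative to ICG in methanol (0.044) and Cy3 in PBS (0.04), absorbance 0.04–0.06 at excitation. Three independent measurements averaged, reproducibility within 5%.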

| SMILES | Absorption maximum λmaxAb [nm] | Fluorescence quantum yield ΦF [%] | Extinction coefficient ε |
| --- | --- | --- | --- |
| C[N+]1=C(C=CC2=C(OC(=O)CCCc3ccc(N(CCCl)CCCl)cc3)C(=CC=C3N(CCCCCC(=O)O)c4ccccc4C3(C)C)CCC2)C(C)(C)c2ccccc21 [IRD-CLB, 2-(2-(2-((4-(4-(bis(2-chloroethyl)amino)phenyl)butanoyl)oxy)-3-(2-(1-(5-carboxypentyl)-3,3-dimethylindolin-2-ylidene)ethylidene)cyclohex-1-en-1-yl)vinyl)-1,3,3-trimethyl-3H-indol-1-ium] | 785 | 6.3 ± 0.5 | 160 000 M^−1 × cm^−1 |
| CN1C(=CC=C2CCCC(=CC=C3N(CCCCCC(=O)O)c4ccccc4C3(C)C)C2=O)C(C)(C)c2ccccc21 [RD, 6-(3,3-Dimethyl-2-(2-(2-oxo-3-(2-(1,3,3-trimethylindolin-2-ylidene)ethylidene)cyclohexylidene)ethylidene)indolin-1-yl)hexanoic acid] | 526 | 2.6 ± 0.1 | 57 000 M^−1 × cm^−1 |
